In brackets after ≈: the same amount, converted by molar mass. Activity calls are given as the source filed them. The calls are words filed in the database; no cut-off is given here.
How the values were obtained:
Pseudomonas aeruginosa [1] = experiment: Antibacterial activity against Pseudomonas aeruginosa ATCC 27853 measured over 1 month by microdilution assay; type: functional, organism-based
In short: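 Serial passage of P. aeruginosa ATCC 27853 held continuously at half the MIC for up to 38 days. […] The new minimal inhibitory concentration is read by visual inspection, confirmed by agar dilution, and the drug level raised to match.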

Staphylococcus aureus [2] = experiment: Antibacterial activity against Staphylococcus aureus ATCC 25923 by microdilution assay; type: functional
In short: (§1)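 Broth microdilution MIC per CLSI recommendations, fresh culture in cation-adjusted Mueller-Hinton broth, starting inoculum 10^6 cells.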

Staphylococcus aureus [3] = experiment: Antibacterial activity against Staphylococcus aureus SA-1 expressing NorA pump by microdilution assay
Staphylococcus aureus [4] = experiment: Antibacterial activity against methicillin-resistant Staphylococcus aureus ATCC 33592 by microdilution assay; type: functional; in short: as §1
Pseudomonas aeruginosa [5] = experiment: Antibacterial activity against Pseudomonas aeruginosa ATCC 27853 by microdilution assay; type: functional
In short: (§2)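 Broth microdilution per CLSI recommendations, using a fresh culture in cation-adjusted Mueller-Hinton broth (CA-MHB) and a starting inoculum of 10^6 cells; the MIC is the value read.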

Pseudomonas aeruginosa [6] = experiment: Antibacterial activity against Pseudomonas aeruginosa FO3 harboring AAC6'-2A by microdilution assay; type: functional; in short: as §1
Pseudomonas aeruginosa [7] = experiment: Antibacterial activity against Pseudomonas aeruginosa PA22 harboring surexp MexXY by microdilution assay; type: functional; in short: as §1
Pseudomonas aeruginosa [8] = experiment: Antibacterial activity against Pseudomonas aeruginosa PA406 harboring triABC deletion mutant by microdilution assay; type: functional; in short: as §1
Acinetobacter lwoffii [9] = experiment: Antibacterial activity against Acinetobacter lwoffii ATCC 17925 by microdilution assay; type: functional; in short: as §2
Acinetobacter lwoffii [10] = experiment: Antibacterial activity against Acinetobacter lwoffii AI.88-483 harboring APH3'-6A by microdilution assay; type: functional; in short: as §1
Escherichia coli [11] = experiment: Antibacterial activity against Escherichia coli PAZ505H8101 harboring AAC6'-1B by microdilution assay; type: functional; in short: as §1
Escherichia coli [12] = experiment: Antibacterial activity against Escherichia coli L8058.1 harboring ANT2'-1A by microdilution assay; type: functional; in short: as §1
Klebsiella pneumoniae = experiment: Antibacterial activity against Klebsiella pneumoniae 700603 by microdilution assay; type: functional; in short: as §2
[13] = (§3) Cytotoxicity against mouse J774 cells assessed as cell viability at 10 uM after 24 hrs by MTT assay relative to control; type: cell-based; conditions: J774 cells, read-out: Activity
In short: (§4)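 Murine J774 macrophages are exposed for 24 h to compound at 10 or 30 µM, then given 0.2 mg/mL MTT for 1 h. The reaction is stopped with DMSO and OD read at 570 nm; viability is metabolic activity as % of control. The number of independent experiments is given per value.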

[14] = (§5) Cytotoxicity against mouse J774 cells assessed as cell viability at 30 uM after 24 hrs by MTT assay relative to control; type: cell-based; conditions: J774 cells, read-out: Activity; in short: as §4
Pseudomonas aeruginosa [15] = experiment: Antibacterial activity against Pseudomonas aeruginosa ATCC 27853 after 15 to 38 days by microdilution assay; type: functional
Escherichia coli [16] = experiment: microbe, parasite or virus in culture; conditions: ATCC 25922
J774 [17] = experiment: as §3; type: cell-based; conditions: j774, 24 h, 10 µM; in short: as §4
J774 [18] = experiment: as §5; type: cell-based; conditions: j774, 24 h, 30 µM; in short: as §4
Pseudomonas aeruginosa [19] = experiment: microbe, parasite or virus in culture; conditions: ATCC 27853

Row | Compound | Activity (Pseudomonas aeruginosa [1]) | MIC (Staphylococcus aureus [2]) [µg/mL] | MIC (Staphylococcus aureus [3]) [µg/mL] | MIC (Staphylococcus aureus [4]) [µg/mL] | MIC (Pseudomonas aeruginosa [5]) [µg/mL] | MIC (Pseudomonas aeruginosa [6]) [µg/mL] | MIC (Pseudomonas aeruginosa [7]) [µg/mL] | MIC (Pseudomonas aeruginosa [8]) [µg/mL] | MIC (Acinetobacter lwoffii [9]) [µg/mL] | MIC (Acinetobacter lwoffii [10]) [µg/mL] | MIC (Escherichia coli [11]) [µg/mL] | MIC (Escherichia coli [12]) [µg/mL] | MIC (Klebsiella pneumoniae) [µg/mL] | viability at 24 h, 10 µM [13] [%] | viability at 24 h, 30 µM [14] [%] | MIC (Pseudomonas aeruginosa [15]) [µg/mL] | MIC (Escherichia coli [16]) [µg/mL] | Activity (J774 [17]) [%] | Activity (J774 [18]) [%] | MIC (Pseudomonas aeruginosa [19]) [µg/mL]
1 | NC[C@H]1O[C@H](O[C@H]2[C@H](O)[C@@H](O)[C@H](N)C[C@@H]2N)[C@H](N)[C@@H](OCCCc2ccc3ccccc3c2)[C@@H]1OCCCc1ccc2ccccc2c1 | Active |  |  |  |  |  |  |  |  |  |  |  |  |  |  |  |  |  |  | 
2 | CCCCCCCCCO[C@@H]1[C@@H](N)[C@@H](O[C@H]2[C@H](O)[C@@H](OCCCCCCCCC)[C@H](N)C[C@@H]2N)O[C@H](CN)[C@H]1O |  | 1 (≈ 1.74 µM) | 1 (≈ 1.74 µM) | 2 to 4 (≈ 3.48 to 6.96 µM) | 2 to 4 (≈ 3.48 to 6.96 µM) | 4 to 8 (≈ 6.96 to 13.9 µM) | 4 (≈ 6.96 µM) | 2 to 4 (≈ 3.48 to 6.96 µM) | 2 (≈ 3.48 µM) | 16 (≈ 27.8 µM) | 2 to 4 (≈ 3.48 to 6.96 µM) | 2 to 4 (≈ 3.48 to 6.96 µM) | 4 (≈ 6.96 µM) | 86.7 | 67.4 | 4 (≈ 6.96 µM) | 2 to 4 (≈ 3.48 to 6.96 µM) |  |  | 
3 | GENTAMICIN |  |  |  |  |  |  |  |  |  |  |  |  |  |  |  |  |  | 88.4 | 82.9 | 
4 | NC[C@H]1O[C@H](O[C@H]2[C@H](O)[C@@H](OCCCc3ccc4ccccc4c3)[C@H](N)C[C@@H]2N)[C@H](N)[C@@H](OCCCc2ccc3ccccc3c2)[C@@H]1O | Active | 2 (≈ 3.04 µM) | 2 (≈ 3.04 µM) | 2 (≈ 3.04 µM) | 8 to 16 (≈ 12.1 to 24.3 µM) | 16 (≈ 24.3 µM) | 16 (≈ 24.3 µM) | 2 to 4 (≈ 3.04 to 6.07 µM) | 4 (≈ 6.07 µM) | 32 to 64 (≈ 48.6 to 97.1 µM) | 4 to 8 (≈ 6.07 to 12.1 µM) | 16 (≈ 24.3 µM) | 32 (≈ 48.6 µM) | 91.1 | 89.5 |  | 8 (≈ 12.1 µM) |  |  | 
5 | O=C(O)c1cn(C2CC2)c2cc(N3CCNCC3)c(F)cc2c1=O [CIPROFLOXACIN] | Active |  |  |  |  |  |  |  |  |  |  |  |  |  |  |  |  |  |  | 16 (≈ 48.3 µM)

Reference: ChEMBL document CHEMBL4265973, “Broad-spectrum antibacterial amphiphilic aminoglycosides: A new focus on the structure of the lipophilic groups extends the series of active dialkyl neamines” (Eur J Med Chem, 2018)
